Our source for the Ki and Selectivity values is ChEMBL document CHEMBL1132196, “Synthesis, biochemical evaluation, and classical and three-dimensional quantitative structure-activity relationship studies of 7-substituted-1,2,3,4-tetrahydroisoquinolines and their relative affinities toward phenylethanolamine N-methyltransferase and the alpha2-adrenoceptor” (J Med Chem, 1999).

Assay [1] concerns the target T1, Phenylethanolamine N-methyltransferase (Bos taurus, UniProt P10938).
T1 sequence (P10938 whole entry): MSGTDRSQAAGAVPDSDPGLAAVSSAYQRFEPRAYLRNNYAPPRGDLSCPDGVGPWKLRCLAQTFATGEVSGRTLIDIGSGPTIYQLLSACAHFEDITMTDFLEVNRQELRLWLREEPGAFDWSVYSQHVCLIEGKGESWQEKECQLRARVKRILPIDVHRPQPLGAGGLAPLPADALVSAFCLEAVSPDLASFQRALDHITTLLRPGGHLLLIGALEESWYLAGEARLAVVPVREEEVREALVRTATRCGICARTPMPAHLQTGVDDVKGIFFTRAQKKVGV
As to the kind of experiment: In vitro inhibitory activity against bovine adrenal phenylethanolamine N-methyl-transferase (PNMT).

The target in assay [2] is T2, Adrenergic receptor alpha-2 (Rattus norvegicus, UniProt P22086+P19328+P22909).
T2 sequence (P22086 whole entry): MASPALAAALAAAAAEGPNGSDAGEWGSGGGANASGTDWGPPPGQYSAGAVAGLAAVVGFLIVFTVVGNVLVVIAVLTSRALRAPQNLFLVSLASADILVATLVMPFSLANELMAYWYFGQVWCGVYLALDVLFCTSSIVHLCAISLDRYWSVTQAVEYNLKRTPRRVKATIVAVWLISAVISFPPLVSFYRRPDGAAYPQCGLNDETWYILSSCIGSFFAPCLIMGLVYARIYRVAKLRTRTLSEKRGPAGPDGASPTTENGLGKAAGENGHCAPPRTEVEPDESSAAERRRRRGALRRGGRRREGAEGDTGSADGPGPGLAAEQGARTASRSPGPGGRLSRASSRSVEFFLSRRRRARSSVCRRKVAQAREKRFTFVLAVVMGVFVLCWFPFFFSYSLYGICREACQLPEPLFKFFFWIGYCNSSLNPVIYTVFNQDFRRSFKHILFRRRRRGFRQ
T2 sequence (P19328 whole entry): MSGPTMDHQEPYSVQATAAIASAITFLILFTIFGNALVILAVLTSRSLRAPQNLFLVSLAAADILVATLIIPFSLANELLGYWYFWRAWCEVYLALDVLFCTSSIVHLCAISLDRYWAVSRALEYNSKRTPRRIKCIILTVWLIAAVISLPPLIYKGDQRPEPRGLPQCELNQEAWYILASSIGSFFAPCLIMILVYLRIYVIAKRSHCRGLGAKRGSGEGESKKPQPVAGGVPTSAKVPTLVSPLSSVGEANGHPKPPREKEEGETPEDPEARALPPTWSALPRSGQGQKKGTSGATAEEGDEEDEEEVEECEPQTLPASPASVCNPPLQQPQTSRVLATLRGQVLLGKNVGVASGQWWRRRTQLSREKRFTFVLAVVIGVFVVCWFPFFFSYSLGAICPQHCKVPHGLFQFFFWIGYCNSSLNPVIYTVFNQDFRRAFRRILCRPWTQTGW
T2 sequence (P22909 whole entry): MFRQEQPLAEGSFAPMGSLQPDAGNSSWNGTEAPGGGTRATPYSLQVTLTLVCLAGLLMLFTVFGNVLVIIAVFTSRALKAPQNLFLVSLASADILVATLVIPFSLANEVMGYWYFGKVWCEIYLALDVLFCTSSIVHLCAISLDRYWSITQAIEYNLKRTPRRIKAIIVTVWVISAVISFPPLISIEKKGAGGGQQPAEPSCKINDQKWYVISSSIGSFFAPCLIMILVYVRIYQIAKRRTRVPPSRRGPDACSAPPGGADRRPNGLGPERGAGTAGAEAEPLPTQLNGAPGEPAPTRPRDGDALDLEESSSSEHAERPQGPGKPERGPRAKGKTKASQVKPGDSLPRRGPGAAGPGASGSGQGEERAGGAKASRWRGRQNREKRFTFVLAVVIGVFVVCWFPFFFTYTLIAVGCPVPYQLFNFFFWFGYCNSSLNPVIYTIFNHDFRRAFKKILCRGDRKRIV
The assay can be described thus: In vitro inhibitory activity against Alpha-2 adrenergic receptor using [3H]clonidine as radioligand in male Sprague-Dawley rats. The format is protein assay. Put shortly:
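Rat cerebral cortex (male Sprague–Dawley) homogenised in ice-cold 50 mM Tris/HCl pH 7.7, washed by three 50 000g spins, resuspended in 200 volumes. [3H]clonidine 4.0 nM final, 25 °C for 30 min, filtration, scintillation counting. Nonspecific binding with 2 μM phentolamine. Quadruplicate, five concentrations over 16-fold range. IC50 by log-probit; Ki = IC50/(1+[clonidine]/KD).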

The species entered for another assay is Bos taurus. The assay can be described thus: Binding selectivity against PNMT and alpha-2-adrenoceptors, measured as a ratio of respective in vitro Ki's.
Assay [3] has as its target T1, Phenylethanolamine N-methyltransferase. As to the kind of experiment: In vitro inhibitory activity against bovine adrenal phenylethanolamine N-methyltransferase(PNMT).

`CS(=O)(=O)c1ccc2c(c1)CNCC2`: the inhibition constant Ki – broadly, a dissociation constant, usually derived from enzyme kinetics or from competition with a known ligand – in assay [1] turned out to be 1.3 µM; in assay [2] it was 160 µM. Further, in the assay filed under Bos taurus, the Selectivity stood at 120. As for `Oc1ccc2c(c1)CNCC2`, the Selectivity in the assay filed under Bos taurus is 0.85. For the compound `CS(=O)(=O)Nc1ccc2c(c1)CNCC2`, the Selectivity in the assay listed under Bos taurus worked out at 0.23. On to `C=CCS(=O)(=O)c1ccc2c(c1)CNCC2`, for which the Ki in assay [1] is 9.8 µM. Also, the Selectivity in the assay listed under Bos taurus worked out at 9.7. For `CS(=O)(=O)N(c1ccc2c(c1)CNCC2)S(C)(=O)=O` the same measures were about 4500 µM and 0.042. For the compound `O=S(=O)(Nc1ccc(Cl)cc1)c1ccc2c(c1)CNCC2`, the Selectivity in the assay listed under Bos taurus came out at 2.4. `COc1ccc2c(c1)CNCC2` registered a Ki in assay [1] of 21 µM. In addition, the Selectivity in the assay filed under Bos taurus came to 0.022.

Turning to `O=[N+]([O-])c1ccc2c(c1)CNCC2`, in assay [1], affinity was put at a Ki of 0.41 µM. In addition, in the assay filed under Bos taurus, the Selectivity came out at 10. For the compound `N#Cc1ccc2c(c1)CNCC2`, the Ki in assay [1] was 1.4 µM. In the assay filed under Bos taurus, the Selectivity worked out at 5.2. For the compound `NC(=O)c1ccc2c(c1)CNCC2`, the Ki in assay [1] stood at 64 µM. Further, the Selectivity in the assay filed under Bos taurus stood at 0.36. As to `CC(=O)Nc1ccc2c(c1)CNCC2`, the results for the Ki in assay [1] and in assay [2] were 190 µM and 9.1 µM, respectively. Also, the Selectivity in the assay listed under Bos taurus stood at 0.48.

Regarding `CC(=O)c1ccc2c(c1)CNCC2`, the Ki in assay [1] turned out to be 4.9 µM. In addition, the Selectivity in the assay listed under Bos taurus came to 1.2. Take `Brc1ccc2c(c1)CNCC2`: the Ki in assay [3] is 0.29 µM. The compound `OCc1ccc2c(c1)CNCC2` registered a Ki in assay [1] of 11 µM. In the assay filed under Bos taurus, the Selectivity stood at 0.21. With `NCc1ccc2c(c1)CNCC2`, the affinity in assay [1], expressed as Ki, was 1900 µM. The Selectivity in the assay listed under Bos taurus was 0.0063. With `O=C(c1ccccc1)c1ccc2c(c1)CNCC2`, in assay [1], the affinity, expressed as Ki, was 2.9 µM. For the same compound, in the assay listed under Bos taurus, the Selectivity amounted to 9.3.

Regarding `NS(=O)(=O)c1ccc2c(c1)CNCC2`, the Selectivity in the assay listed under Bos taurus was found to be 180.

The compound `Nc1ccc2c(c1)CNCC2` gave a Ki in assay [1] of 27 µM. For the same compound, the Selectivity in the assay filed under Bos taurus was found to be 0.11. For `COC(=O)c1ccc2c(c1)CNCC2`, in that order: 6.7 µM and 0.68.

In the case of `O=C(O)c1ccc2c(c1)CNCC2`, the Ki in assay [1] is 470 µM. Moreover, the Selectivity in the assay listed under Bos taurus was determined as 1.

Consider `O=S(=O)(c1ccc2c(c1)CNCC2)C(Cl)(Cl)Cl`, for which the Ki in assay [3] is 1.3 µM. That is a single-digit micromolar value. As for `CS(=O)(=O)NCc1ccc2c(c1)CNCC2`, in the assay filed under Bos taurus, the Selectivity is 0.055.

Turning to `C[S+]([O-])c1ccc2c(c1)CNCC2` (configuration not stated), the inhibitory constant (Ki) in assay [1] is 45 µM; in assay [2], 51 µM. Moreover, in the assay listed under Bos taurus, the Selectivity stood at 1.1. As for `O=S(=O)(c1ccccc1)c1ccc2c(c1)CNCC2`, the Ki in assay [1] came out at 14 µM; in assay [2], 21 µM. In addition, in the assay filed under Bos taurus, the Selectivity is 1.5.

Compound `O=C(c1ccc2c(c1)CNCC2)C(F)(F)F` yielded a Ki in assay [1] of 5.7 µM. In the assay filed under Bos taurus, the Selectivity is 5.6.
